# Source: ChEMBL document CHEMBL1132144, “Synthesis of 9-O-substituted derivatives of 9-hydroxy-5, 6-dimethyl-6H-pyrido[4,3-b]carbazole-1-carboxylic acid (2-(dimethylamino)ethyl)amide and their 10- and 11-methyl analogues with improved antitumor activity” (J Med Chem, 1999)
# pIC50: −log10 of the molar value. Several values for one entry are separate records, joined by “and”; a condition that tells them apart may be missing. Equal entries are not always repeated.
# Assays:
# [1] = system: L1210; assay: Inhibition of murine L1210 leukemia cell proliferation measured by the MTT assay; assay type: functional, cell-based; settings: Mus musculus
# How it was run: (§1)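 Murine L1210 leukemia and B16 melanoma cells were grown in RPMI 1640 with 10% fetal calf serum, 2 mM L-glutamine, penicillin/streptomycin and 10 mM HEPES (pH 7.4). Cells were exposed to nine serial drug dilutions in triplicate for about four doubling times (L1210 48 h, B16 96 h), then read by microculture tetrazolium (MTT) assay. IC50 is the concentration halving optical density versus untreated controls, averaged over ≥2 independent experiments.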
# [2] = system: Mus musculus; assay: Percent median survival time of mice injected with B16 melanoma, at a intraperitoneal compound dose of 20 mg/kg
# [3] = system: B16; assay: Inhibition of murine B16 melanoma cell proliferation measured by the MTT assay; assay type: functional, cell-based; settings: Mus musculus; how it was run: as §1
# [4] = system: Mus musculus; assay: Percent median survival time of mice intraperitoneally injected with P388 leukemia was determined from tested at 160 mg/kg at day1 dose to that of control; assay type: functional
# How it was run: (§2)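 P388 leukemia in B6D2F1 mice (groups of 6–7), 10^6 cells inoculated ip on day 0. Dihydrochloride salts were dissolved in water and given iv on day 1 or on days 1, 5, 9. Three doses were tested, then five if active. %T/C = median survival treated/control × 100, reported at the optimal dose (no toxic death, weight loss <20%), from one or two representative experiments.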
# [5] = system: Mus musculus; assay: Percent median survival time of mice intraperitoneally injected with P388 leukemia was determined from tested at 80 mg/kg at day1,5,9 dose to that of control; assay type: functional; settings: route intraperitoneal; how it was run: as §2
# [6] = system: Mus musculus; assay: Long-term survivors among 6 mice infected with P388 leukemia, scored on day 60 at 160 mg/kg dose; assay type: functional
# How it was run: (§3)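 B6D2F1 mice in groups of 6–7 were inoculated ip on day 0 with 10^6 P388 cells. Dihydrochloride salts were dissolved in water and given iv on day 1 or on days 1, 5 and 9. Doses ranged from a low nontoxic dose to a toxic one. Long-term survivors were counted at day 60.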
# [7] = system: Mus musculus; assay: Long-term survivors among 6 mice infected with P388 leukemia, scored on day 60 at 80 mg/kg dose; assay type: functional; how it was run: as §3
# [8] = system: Mus musculus; assay: Percent median survival time of mice intraperitoneally injected with P388 leukemia was determined from tested at 40 mg/kg at day1,5,9 dose to that of control; assay type: functional; settings: route intraperitoneal; how it was run: as §2
# [9] = system: Mus musculus; assay: Long-term survivors among 6 mice infected with P388 leukemia, scored on day 60 at 40 mg/kg dose; assay type: functional; how it was run: as §3
# [10] = system: Mus musculus; assay: Long-term survivors among 6 mice infected with P388 leukemia, scored on day 90 at 20 mg/kg dose; assay type: functional
# [11] = system: Mus musculus; assay: Long-term survivors among 7 mice infected with P388 leukemia, scored on day 90 at 10 mg/kg dose; assay type: functional
# [12] = system: Mus musculus; assay: Percent median survival time of mice injected with B16 melanoma, at a intraperitoneal compound dose of 10 mg/kg
# [13] = system: Mus musculus; assay: Long-term survivors among 7 mice infected with B16 melanoma, scored on day 90 at 20 mg/kg dose on day 1; assay type: functional
# [14] = system: Mus musculus; assay: Percent median survival time of mice injected with P388 leukemia, at a subcutaneous compound dose of 20 mg/kg; assay type: functional
# [15] = system: Mus musculus; assay: Percent median survival time of mice injected with P388 leukemia, at a subcutaneous compound dose of 10 mg/kg; assay type: functional
# [16] = system: Mus musculus; assay: Long-term survivors among 7 mice infected with P388 leukemia, scored on day 60 at 20 mg/kg dose on day 1; assay type: functional
# How it was run: (§4)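 B6D2F1 mice in groups of 6–7 received 10^6 P388 cells ip on day 0. Dihydrochloride salts dissolved in water were injected iv on day 1 or on days 1, 5 and 9, at three doses and then five. Read-outs were % T/C (median survival treated/control × 100) and long-term survivors on day 60, both at the optimal dose (no toxic death, weight loss <20%).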
# [17] = system: Mus musculus; assay: Percent median survival time of mice injected with B16 melanoma, at a intraperitoneal compound dose of 5 mg/kg
# [18] = system: Mus musculus; assay: Long-term survivors among 7 mice infected with B16 melanoma, scored on day 90 at 10 mg/kg dose on day 1; assay type: functional
# [19] = system: Mus musculus; assay: Percent median survival time of mice injected with B16 melanoma, at a intraperitoneal compound dose of 40 mg/kg
# [20] = system: Mus musculus; assay: Long-term survivors among 7 mice infected with P388 leukemia, scored on day 60 at 10 mg/kg dose on day 1; assay type: functional; how it was run: as §4
# [21] = system: Mus musculus; assay: Percent median survival time of mice injected with P388 leukemia, at a intravenous compound dose of 5 mg/kg
# [22] = system: Mus musculus; assay: Long-term survivors among 7 mice infected with P388 leukemia, scored on day 60 at 160 mg/kg dose on day 1; assay type: functional; how it was run: as §4
# [23] = system: Mus musculus; assay: Percent median survival time of mice injected with P388 leukemia, at a subcutaneous compound dose of 160 mg/kg; assay type: functional
# [24] = system: Mus musculus; assay: Percent median survival time of mice injected with P388 leukemia, at a intravenous compound dose of 80 mg/kg
# [25] = system: Mus musculus; assay: Long-term survivors among 7 mice infected with B16 melanoma, scored on day 90 at 160 mg/kg dose on day 1; assay type: functional
# [26] = system: Mus musculus; assay: Long-term survivors among 7 mice infected with B16 melanoma, scored on day 90 at 40 mg/kg dose on day 1; assay type: functional
# [27] = system: Mus musculus; assay: Percent median survival time of mice injected with P388 leukemia, at a intravenous compound dose of 40 mg/kg
# [28] = system: Mus musculus; assay: Long-term survivors among 7 mice infected with P388 leukemia, scored on day 60 at 40 mg/kg dose on day 1; assay type: functional; how it was run: as §4
smiles,measurement,setting,value
Cc1c2ccnc(C(=O)NCCN(C)C)c2cc2c3cc(OC(=O)N4CCN(C)CC4)ccc3n(C)c12,pIC50,[1],5.89
same,T/C,[2],159%
same,pIC50,[3],5.61
same,T/C,[4],146%
same,T/C,[5],134%
same,LTS,[6],0
same,LTS,[7],0
Cc1c2ccnc(C(=O)NCCN(C)C)c2cc2c3cc(OS(C)(=O)=O)ccc3n(C)c12,pIC50,[1],6.06
same,T/C,[8],106%
same,T/C,[2],142%
same,LTS,[9],0
same,pIC50,[3],6.11
same,T/C,[4],96%
same,LTS,[6],0
same,LTS,[10],0
Cc1c2ccnc(C(=O)NCCN(C)C)c2cc2c3cc(OP(=O)(O)O)ccc3n(C)c12,pIC50,[1],7.30
same,LTS,[11],0
same,T/C,[12],171%
same,T/C,[8],405%
same,LTS,[9],1
same,pIC50,[3],8.39
same,T/C,[4],239%
same,LTS,[6],1
COC(=O)CCCC(=O)Oc1ccc2c(c1)c1cc3c(C(=O)NCCN(C)C)nccc3c(C)c1n2C,pIC50,[1],8.27
same,LTS,[13],0
same,T/C,[14],145%
same,pIC50,[3],8.15
same,T/C,[15],158%
same,LTS,[16],0
same,T/C,[17],144%
CCCCCCCCCCCCN(C)C(=O)Oc1ccc2c(c1)c1cc3c(C(=O)NCCN(C)C)nccc3c(C)c1n2C,pIC50,[1],5.54
same,LTS,[18],0
same,T/C,[19],115%
same,LTS,[20],0
same,pIC50,[3],5.49
same,T/C,[15],103%
same,T/C,[21],100%
Cc1c2ccnc(C(=O)NCCN(C)C)c2cc2c3cc(OC(=O)CCCCCCC(=O)O)ccc3n(C)c12,pIC50,[1],7.27
same,LTS,[22],0
same,T/C,[23],287%
same,T/C,[24],>645%
same,pIC50,[3],8.51
same,LTS,[25],0
CCOC(=O)CCNC(=O)Oc1ccc2c(c1)c1cc3c(C(=O)NCCN(C)C)nccc3c(C)c1n2C,pIC50,[1],7.79
same,T/C,[12],115%
same,T/C,[14],95%
same,pIC50,[3],8.24
same,LTS,[26],0
same,T/C,[27],97%
same,LTS,[28],0
Cc1c2ccnc(C(=O)NCCN(C)C)c2cc2c3cc(OC(=O)CCCCC4CCSS4)ccc3n(C)c12 (stereo not drawn),pIC50,[1],6.93
same,LTS,[18],0
same,LTS,[20],0
same,pIC50,[3],7.85
same,T/C,[15]; 10 mg/kg,118% and 129%
same,T/C,[17],140%
Cc1c2ccnc(C(=O)NCCN(C)C)c2cc2c3cc(OC(=O)CCCCC(=O)OCc4ccccc4)ccc3n(C)c12,pIC50,[1],6.96
same,LTS,[13],0
same,T/C,[19],102%
same,T/C,[14],124%
same,pIC50,[3],7.23
same,T/C,[15],128%
same,LTS,[16],0
